The text below walks through data of PubChem BioAssay.

The nature of test [1]: Her2 expression decrease, cell viability multiplex – SKBR3 breast tumor cells, AlphaScreen, ATP viability, primary screen (AID 461;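 active = Her2 level under about 52% in both replicate screens, with viability over 70% of control, limit read from the data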;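 as to Her2 level: lower value means less Her2 protein in the cells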;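 as to viability: percent of carrier control wells set as 100% viability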). As to conditions: SKBR3 Her2 protein level, 18-24 h, measured here: SKBR3 viability, ATP luminescence, at 10 µM.
The target of test [2] is Receptor tyrosine-protein kinase erbB-2 (Homo sapiens) (UniProt P04626). Described as above. As to conditions: 18-24 h, at 10 µM, stronger effect = lower value.
Test [3] can be described thus: reduced viability of SK-BR-3 breast cancer cells – cell-based, 24 h, human, pilot screen (AID 572;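 active = viability at or below 10% of carrier control in both of two separate runs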;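 also: compound exposure lasted between 18 and 24 h rather than exactly 24 h; 100% = carrier-treated control wells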). As to conditions: SK-BR-3 viability, CellTiter-Glo luminescence, at 10 µM, stronger effect = lower value. (In general: ATP-based viability assays read luminescence as a measure of living cells.)
The nature of test [4]: HUVEC growth inhibition – cell-based, human, primary screen (AID 575;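 active = viability at or below 30% in both replicate assays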;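 also: 100% = median of untreated cell wells with 0.1% DMSO on each plate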). As to conditions: HUVEC proliferation, CellTiter-Glo luminescence, 72 h; at 10 µM; stronger effect = lower value. The procedure, abridged:
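Assay system: primary human umbilical vein endothelial cells / Buffer or medium: endothelial basal medium with 2% FBS plus growth supplements / Compound dosing: one dose, 10 µM final, 0.1% DMSO / Timing: 72 h treatment at 37 °C / Signal: CTG luminescence / Benchmarks: 32 DMSO-only cell-control wells (high), 32 MePR drug-control wells (low) per plate / Plate: collagen-coated 384-well format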

Test [5] is described as follows: H69AR cell proliferation blockers – human, duplicate replicates, primary screen (AID 580).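 Also: 100% = mean luminescence of untreated wells and 0% = no signal.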 The settings on record: H69AR lung tumor cells viability, ATP luminescence, 72 h; at 10 µM; stronger effect = lower value.
Test [6] in a line: MRP1 drug-resistance reversers in H69AR cells – cell-based, doxorubicin co-treatment, pilot screen (AID 601;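 active = viability loss from added drug above about 55%, and viability with drug at most 40%, in both replicates, limit read from the data, passing the limit was not always enough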). As to conditions: CellTiter-Glo, 72 h, at 10 µM; for differential viability (reversal): stronger effect = higher value.
The nature of test [7]: yeast transport mutant growth inhibition pilot in 384-well plates, post-Golgi transport modulator project (AID 636; in the data active = inhibition above about 31%). The settings on record: absorbance 615 nm, about 18 h, stronger effect = higher value.
Test [8] is described as follows: growth suppression of yeast trafficking mutant, preliminary HTS, modulators of trafficking downstream of Golgi apparatus project, 1536-format plate, OD 615 nm (AID 637; in the data active = inhibition above about 30%). The settings on record: yeast transport mutant growth, absorbance 615 nm, 18 h; stronger effect = higher value.
Setting [9] is: H69AR cells + 2 uM doxorubicin, measured here: viability with 2 uM doxorubicin, stronger effect = lower value.
Where [10] appears, read: H69AR cells, compound alone cytotoxicity.

Calls of active or inactive are those of the source.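 The calls were made as follows, unless noted: active = viability at or under a set limit in both replicates, limit being median viability minus 3 SD (cut at about 48% in these data, passing the limit was not always enough); inconclusive = at or under the limit in just one replicate; inactive = at or above the limit in both replicates.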

Sequence of Receptor tyrosine-protein kinase erbB-2 (Homo sapiens) (P04626 whole entry, looked up): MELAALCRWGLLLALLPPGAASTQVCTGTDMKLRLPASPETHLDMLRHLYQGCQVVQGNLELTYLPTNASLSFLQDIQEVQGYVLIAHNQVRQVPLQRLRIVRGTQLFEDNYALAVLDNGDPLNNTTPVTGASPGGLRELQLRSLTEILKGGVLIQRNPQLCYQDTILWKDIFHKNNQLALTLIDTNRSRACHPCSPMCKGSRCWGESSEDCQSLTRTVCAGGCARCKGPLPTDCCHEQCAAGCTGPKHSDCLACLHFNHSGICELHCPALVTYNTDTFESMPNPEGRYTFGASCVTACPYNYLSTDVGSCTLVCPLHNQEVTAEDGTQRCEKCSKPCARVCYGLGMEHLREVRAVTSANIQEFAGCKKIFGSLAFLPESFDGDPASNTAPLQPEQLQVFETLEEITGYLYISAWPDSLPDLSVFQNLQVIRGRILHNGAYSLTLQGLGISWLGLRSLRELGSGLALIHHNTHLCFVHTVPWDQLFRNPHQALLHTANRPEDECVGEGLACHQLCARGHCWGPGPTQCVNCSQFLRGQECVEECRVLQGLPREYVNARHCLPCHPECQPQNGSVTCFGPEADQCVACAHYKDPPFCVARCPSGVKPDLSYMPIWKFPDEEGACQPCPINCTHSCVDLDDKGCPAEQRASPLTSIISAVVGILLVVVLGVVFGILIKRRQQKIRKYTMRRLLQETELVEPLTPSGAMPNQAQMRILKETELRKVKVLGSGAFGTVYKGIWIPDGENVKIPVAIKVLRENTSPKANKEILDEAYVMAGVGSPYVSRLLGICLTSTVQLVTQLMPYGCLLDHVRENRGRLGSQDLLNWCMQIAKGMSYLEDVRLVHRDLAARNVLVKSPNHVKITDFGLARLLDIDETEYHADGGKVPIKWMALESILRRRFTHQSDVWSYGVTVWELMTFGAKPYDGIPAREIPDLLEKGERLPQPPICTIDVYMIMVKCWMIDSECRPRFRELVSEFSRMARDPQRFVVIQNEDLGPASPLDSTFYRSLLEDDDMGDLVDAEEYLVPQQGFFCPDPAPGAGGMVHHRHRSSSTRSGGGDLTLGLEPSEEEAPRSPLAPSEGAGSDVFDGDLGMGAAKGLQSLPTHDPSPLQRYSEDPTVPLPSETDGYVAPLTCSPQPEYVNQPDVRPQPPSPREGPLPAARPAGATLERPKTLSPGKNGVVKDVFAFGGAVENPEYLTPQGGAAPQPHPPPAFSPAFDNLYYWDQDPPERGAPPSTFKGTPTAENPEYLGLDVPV

For orientation: viability means a read-out of living cells in per cent, often relative to untreated cells. Broadly, the inhibition is the change of the read-out against control, counted positive when it falls. Regarding `CCOc1ccc(OCC)c2sc(C)nc12`, the viability in test [1] was 107%; in test [3], 107% (inactive); in test [4], 102% (inactive); in test [5], 99.5% (inactive); in test [6] (setting [9]) it was 87.1%; in test [6] (setting [10]) it was 99.5%. For the same molecule, in test [2], the Her2 level is 94% (inactive). In test [6] (H69AR cells + 2 uM doxorubicin), the differential viability (reversal) is 12.4% (inactive). Also, the inhibition in test [7] was 0.79% (inactive); in test [8], 1.48% (inactive).
Take `Cc1ccc(C)c2[nH]c(=O)c(CCNC(=O)c3ccc(Br)o3)cc12`: the viability is 87% in test [1]; 87% (inactive) in test [3]; 72.8% (inactive) in test [4]; 89.3% (inactive) in test [5]; 83.4% in test [6] (setting [9]); 89.3% in test [6] (setting [10]). Moreover, the Her2 level in test [2] is 87% (inactive). Further, the differential viability (reversal) in test [6] (H69AR cells + 2 uM doxorubicin) was 5.93% (inactive). The inhibition in test [7] is -7.81% (inactive); in test [8], -4.6% (inactive).
As for `CC(=O)c1c(C)[nH]c(C(=O)OCc2nnc(-c3ccccc3)o2)c1C`, the viability in test [1] was 92%; in test [3] it was 92% (inactive); in test [4] it was 70.4% (inactive); in test [5], 72.6% (inactive); in test [6] (setting [9]), 78.3%; in test [6] (setting [10]), 72.6%. Further, the Her2 level in test [2] is 96.5% (inactive). Also, in test [6] (H69AR cells + 2 uM doxorubicin), the differential viability (reversal) is -5.71% (inactive). The results for the inhibition in test [7] and in test [8] were 0% (inactive) and 26.7% (inactive), respectively.
Consider `c1ccc(-c2n[nH]c3ccccc23)cc1`, for which the viability in test [1] is 118%; in test [3] it was 118% (inactive); in test [4], 84.9% (inactive); in test [5], 103% (inactive); in test [6] (setting [9]) it was 91.9%; in test [6] (setting [10]), 103%. Further, in test [2], the Her2 level was 85% (inactive). Besides, in test [6] (H69AR cells + 2 uM doxorubicin), the differential viability (reversal) is 11.4% (inactive). The figures for the inhibition in test [7] and in test [8] were -3.55% (inactive) and 2.1% (inactive), respectively.
In the case of `Cc1sc2nc(SCC(=O)N3CCN(CCO)CC3)n(-c3ccccc3)c(=O)c2c1C`, the viability is 118% in test [1]; 118% (inactive) in test [3]; 78.3% (inactive) in test [4]; 88.1% (inactive) in test [5]; 87.2% in test [6] (setting [9]); 88.1% in test [6] (setting [10]). The Her2 level in test [2] is 99% (inactive). Also, the differential viability (reversal) in test [6] (H69AR cells + 2 uM doxorubicin) is 0.935% (inactive). In addition, the inhibition was 0.65% (inactive) in test [7] and -0.16% (inactive) in test [8].
Take `COc1cccc(-c2cc(C(=O)N3CCCc4ccccc43)no2)c1`: the viability in test [1] was 110%; in test [3], 110% (inactive); in test [4], 94.6% (inactive); in test [5], 92.4% (inactive); in test [6] (setting [9]), 87.4%; in test [6] (setting [10]), 92.4%. Also, the Her2 level in test [2] was 89.5% (inactive). Further, in test [6] (H69AR cells + 2 uM doxorubicin), the differential viability (reversal) is 5.08% (inactive). The inhibition in test [7] is -6.49% (inactive); in test [8] it was -0.83% (inactive).
Turning to `Cn1cccc1-c1nc2ccc(NC(=O)c3ccco3)cc2[nH]1`, the viability in test [1] is 114%; in test [3], 114% (inactive); in test [4], 120% (inactive); in test [5], 77% (inactive); in test [6] (setting [9]), 81.4%; in test [6] (setting [10]), 77%. Besides, the Her2 level in test [2] is 93% (inactive). Also, the differential viability (reversal) in test [6] (H69AR cells + 2 uM doxorubicin) is -4.33% (inactive). For the same molecule, the inhibition in test [7] was -2.76% (inactive); in test [8], -3.65% (inactive).
In the case of `O=C(CSc1nnc(-c2cccs2)o1)NCC1CN(Cc2ccccc2)CCO1` (stereo not given), the viability in test [1] is 99.5%; in test [3], 99.5% (inactive); in test [4] it was 106% (inactive); in test [5], 85.1% (inactive); in test [6] (setting [9]), 98.8%; in test [6] (setting [10]) it was 85.1%. In addition, the Her2 level in test [2] is 90.5% (inactive). Further, in test [6] (H69AR cells + 2 uM doxorubicin), the differential viability (reversal) was -13.7% (inactive). For the same molecule, the inhibition in test [7] was -1.69% (inactive); in test [8] it was -1.9% (inactive).
`CCOC(=O)CCC(=O)Nc1ccc(S(=O)(=O)N2CCCC2)cc1`: the viability was 94.5% in test [1]; 94.5% (inactive) in test [3]; 105% (inactive) in test [4]; 102% (inactive) in test [5]; 96.3% in test [6] (setting [9]); 102% in test [6] (setting [10]). The Her2 level in test [2] is 102% (inactive). For the same molecule, in test [6] (H69AR cells + 2 uM doxorubicin), the differential viability (reversal) is 5.38% (inactive). Further, the inhibition was -3.68% (inactive) in test [7] and -4.6% (inactive) in test [8].
For the molecule `CCn1c(CSc2nnc(-c3cccnc3)n2-c2ccccc2C)nc2cc(C(=O)O)ccc21`, the viability is 95.5% in test [1]; 95.5% (inactive) in test [3]; 94% (inactive) in test [4]; 99.1% (inactive) in test [5]; 87.8% in test [6] (setting [9]); 99.1% in test [6] (setting [10]). Further, in test [2], the Her2 level is 109% (inactive). The differential viability (reversal) in test [6] (H69AR cells + 2 uM doxorubicin) was 11.4% (inactive). Besides, the inhibition in test [7] is -3.56% (inactive); in test [8], -7.3% (inactive).
On to `CCSc1nc2c(c(=O)n(C)c(=O)n2C)n1Cc1ccc(Cl)cc1`, for which the viability is 70.5% in test [1]; 70.5% (inactive) in test [3]; 63.2% (inactive) in test [4]; 83% (inactive) in test [5]; 87.9% in test [6] (setting [9]); 83% in test [6] (setting [10]). In addition, the Her2 level in test [2] was 71% (inactive). Further, the differential viability (reversal) in test [6] (H69AR cells + 2 uM doxorubicin) is -4.85% (inactive). The inhibition in test [7] was -0.92% (inactive); in test [8], 2.36% (inactive).
Consider `Cc1cc(Cn2ccnc2)c(C)cc1Cn1ccnc1`, for which the viability in test [1] is 82%; in test [3], 82% (inactive); in test [4], 107% (inactive); in test [5], 101% (inactive); in test [6] (setting [9]), 94.1%; in test [6] (setting [10]) it was 101%. The Her2 level in test [2] is 91.5% (inactive). Further, the differential viability (reversal) in test [6] (H69AR cells + 2 uM doxorubicin) was 6.74% (inactive). The inhibition in test [7] was -3.6% (inactive); in test [8], -0.32% (inactive).
As for `Cc1ccc(CNC(=O)C2CCN(S(=O)(=O)c3cccs3)CC2)o1`, the viability in test [1] is 138%; in test [3], 138% (inactive); in test [4] it was 89.5% (inactive); in test [5], 81% (inactive); in test [6] (setting [9]), 74.6%; in test [6] (setting [10]) it was 81%. The Her2 level in test [2] is 87% (inactive). In test [6] (H69AR cells + 2 uM doxorubicin), the differential viability (reversal) is 6.39% (inactive). For the same molecule, the inhibition was -4.68% (inactive) in test [7] and 4.76% (inactive) in test [8].
With `Cc1cccc2cc(C#N)c(NCCNC(=O)NC3CCCCC3)nc12`, the viability in test [1] was 97.5%; in test [3], 97.5% (inactive); in test [4], 48.3% (inactive); in test [5], 75.1% (inactive); in test [6] (setting [9]), 82.7%; in test [6] (setting [10]), 75.1%. Further, the Her2 level in test [2] is 84.5% (inactive). Besides, in test [6] (H69AR cells + 2 uM doxorubicin), the differential viability (reversal) is -7.59% (inactive). Also, the results for the inhibition in test [7] and in test [8] were -2.37% (inactive) and -3.45% (inactive), respectively.
For the molecule `COc1ccc(C)cc1NC(=O)CN1CCN(S(=O)(=O)c2ccc(Cl)cc2)CC1`, the viability in test [1] is 81.5%; in test [3] it was 81.5% (inactive); in test [4], 74.7% (inactive); in test [5] it was 82.6% (inactive); in test [6] (setting [9]), 57.3%; in test [6] (setting [10]), 82.6%. The Her2 level in test [2] is 87% (inactive). In test [6] (H69AR cells + 2 uM doxorubicin), the differential viability (reversal) was 25.3% (inactive). Besides, the inhibition in test [7] is -3.55% (inactive); in test [8], -2.17% (inactive).
For `COc1ccc(-n2c(=O)cc(N3CCN(Cc4ccccc4)CC3)[nH]c2=O)cc1`, the viability in test [1] was 87%; in test [3] it was 87% (inactive); in test [4], 94% (inactive); in test [5], 92.7% (inactive); in test [6] (setting [9]), 110%; in test [6] (setting [10]), 92.7%. In addition, the Her2 level in test [2] was 105% (inactive). In addition, the differential viability (reversal) in test [6] (H69AR cells + 2 uM doxorubicin) is -17.5% (inactive). Also, the figures for the inhibition in test [7] and in test [8] were 0.26% (inactive) and -4% (inactive), respectively.
